Measured values reported in ChEMBL document CHEMBL3877306, “Triazole Ureas Act as Diacylglycerol Lipase Inhibitors and Prevent Fasting-Induced Refeeding” (J Med Chem, 2017).
Calls of active or inactive are those of the source. The rule behind the calls is not given here.

Experiments:
Mus musculus [1] = test: Increase in fat oxidation in 18 hrs fasted C57Bl/6J mouse model of fasting-induced refeeding at 50 mg/kg, ip administered as single dose 30 mins prior to refeeding measured after 20 mins; format: functional, organism-based
[2] = target: T1, Diacylglycerol lipase-alpha (Mus musculus, UniProt Q6WQJ1); test: (§1) Inhibition of MB064 probe binding to DAGLalpha in mouse brain membrane proteome preincubated for 30 mins followed by MB064 probe addition measured after 20 mins by gel-based competitive activity based protein profiling assay; format: cell membranes
T1 sequence (Q6WQJ1 whole entry): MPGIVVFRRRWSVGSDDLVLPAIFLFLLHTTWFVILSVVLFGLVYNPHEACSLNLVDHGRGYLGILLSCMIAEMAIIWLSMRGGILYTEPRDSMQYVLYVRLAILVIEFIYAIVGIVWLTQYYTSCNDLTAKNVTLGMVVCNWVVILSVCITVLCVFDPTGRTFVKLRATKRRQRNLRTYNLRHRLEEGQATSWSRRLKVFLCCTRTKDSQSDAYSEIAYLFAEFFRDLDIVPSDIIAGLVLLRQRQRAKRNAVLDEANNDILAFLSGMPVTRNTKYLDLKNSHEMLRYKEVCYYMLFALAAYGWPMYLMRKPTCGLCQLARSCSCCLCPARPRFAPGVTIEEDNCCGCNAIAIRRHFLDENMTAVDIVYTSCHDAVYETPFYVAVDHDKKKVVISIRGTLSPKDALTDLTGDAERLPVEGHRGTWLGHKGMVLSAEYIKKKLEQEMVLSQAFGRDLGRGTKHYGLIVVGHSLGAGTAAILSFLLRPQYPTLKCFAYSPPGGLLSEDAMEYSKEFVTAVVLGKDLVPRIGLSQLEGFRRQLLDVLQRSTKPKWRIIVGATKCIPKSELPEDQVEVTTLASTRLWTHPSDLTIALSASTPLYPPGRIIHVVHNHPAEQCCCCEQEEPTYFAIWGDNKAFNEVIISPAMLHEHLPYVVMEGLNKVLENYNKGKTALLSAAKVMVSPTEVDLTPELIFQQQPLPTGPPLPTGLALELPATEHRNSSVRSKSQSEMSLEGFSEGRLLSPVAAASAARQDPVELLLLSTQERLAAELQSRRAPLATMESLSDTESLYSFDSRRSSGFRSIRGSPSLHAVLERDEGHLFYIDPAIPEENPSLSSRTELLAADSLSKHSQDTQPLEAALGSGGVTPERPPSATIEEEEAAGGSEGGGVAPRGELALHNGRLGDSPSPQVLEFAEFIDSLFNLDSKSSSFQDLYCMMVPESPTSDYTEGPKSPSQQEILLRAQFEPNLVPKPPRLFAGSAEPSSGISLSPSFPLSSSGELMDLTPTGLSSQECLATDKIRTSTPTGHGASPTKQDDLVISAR
Outline: (§2)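 Mouse brain membrane proteome (2 mg/mL) preincubated with inhibitor or DMSO vehicle for 30 min at r.t., then labelled with MB064 at 250 nM final for 20 min at r.t. and quenched in Laemmli buffer. Fluorescent bands were quantified against vehicle set to 100%, and IC50 was taken from a variable-slope log(inhibitor) vs normalized response fit. n = 3.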

[3] = target: T2, Diacylglycerol lipase-alpha (Mus musculus) (UniProt Q6WQJ1); test: as §1; format: cell membranes; outline: as §2
T2 sequence (whole entry): T1 sequence (Q6WQJ1 whole entry)

Mus musculus [4] = test: Reduction in carbohydrate oxidation in 18 hrs fasted C57Bl/6J mouse model of fasting-induced refeeding at 50 mg/kg, ip administered as single dose 30 mins prior to refeeding measured after 20 mins; format: functional, organism-based
Mus musculus [5] = test: Inhibition of fasting-induced refeeding in 18 hrs fasted C57Bl/6J mouse at 50 mg/kg, ip administered as single dose 30 mins prior to refeeding measured up to 4 hrs; format: functional, organism-based
[6] = target: T3, Monoacylglycerol lipase ABHD6 (Homo sapiens, UniProt Q9BV23); test: Inhibition of human ABHD6 using 2-AG as natural substrate by fluorescence based assay
T3 sequence (Q9BV23 whole entry): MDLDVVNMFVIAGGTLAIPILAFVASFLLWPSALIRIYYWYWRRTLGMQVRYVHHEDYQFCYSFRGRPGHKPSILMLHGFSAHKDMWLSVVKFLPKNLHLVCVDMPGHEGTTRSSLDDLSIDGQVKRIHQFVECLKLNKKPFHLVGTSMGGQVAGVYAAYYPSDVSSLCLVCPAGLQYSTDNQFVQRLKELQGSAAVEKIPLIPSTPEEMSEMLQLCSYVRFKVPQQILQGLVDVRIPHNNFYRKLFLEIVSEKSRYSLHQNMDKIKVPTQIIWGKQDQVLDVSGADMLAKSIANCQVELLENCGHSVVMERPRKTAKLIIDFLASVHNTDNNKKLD
Outline: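 Coupled fluorescence assay: 2-AG hydrolysis detected via glycerol kinase, glycerol-3-phosphate oxidase and HRP (0.2 U/mL each), 0.125 mM ATP and 10 µM Amplifu Red. Conditions: 25 µM 2-AG, 0.5% acetonitrile, 5% DMSO, ABHD6 membrane protein 40 µg/mL final. n = 4.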

[7] = target: T4, Monoacylglycerol lipase ABHD6 (Mus musculus, UniProt Q8R2Y0); test: Inhibition of MB064 probe binding to ABHD6 in mouse brain membrane proteome preincubated for 30 mins followed by MB064 probe addition measured after 20 mins by gel-based competitive activity based protein profiling assay; format: cell membranes; outline: as §2
T4 sequence (Q8R2Y0 whole entry): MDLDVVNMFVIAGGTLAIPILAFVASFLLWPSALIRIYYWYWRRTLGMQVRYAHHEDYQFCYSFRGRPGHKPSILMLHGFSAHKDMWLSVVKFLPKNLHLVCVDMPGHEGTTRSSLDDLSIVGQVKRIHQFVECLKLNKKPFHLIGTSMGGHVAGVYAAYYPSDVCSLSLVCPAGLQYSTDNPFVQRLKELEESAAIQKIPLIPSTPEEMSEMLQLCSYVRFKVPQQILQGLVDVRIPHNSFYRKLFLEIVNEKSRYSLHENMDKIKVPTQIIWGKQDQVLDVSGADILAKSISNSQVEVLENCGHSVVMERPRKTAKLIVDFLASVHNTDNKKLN

Mus musculus [8] = test: Ex vivo inhibition of FP-TAMRA probe binding to carboxylesterase in mouse liver at 3 to 50 mg/kg, ip after 4 hrs by gel-based competitive activity based protein profiling assay; format: functional, organism-based
Mus musculus [9] = test: Toxicity in 18 hrs fasted C57Bl/6J mouse model of fasting-induced refeeding assessed as effect on locomotor activity at 50 mg/kg, ip administered as single dose 30 mins prior to refeeding measured after 24 hrs; format: organism-based; settings: in vivo
Mus musculus [10] = organism: Mus musculus; test: Selectivity ratio of IC50 for ABHD6 in mouse brain membrane proteome to IC50 for DAGLalpha in mouse brain membrane proteome; format: cell membranes
Outline: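 Ratio of DAGLα and ABHD6 […] values, both from competitive gel ABPP in mouse brain membrane proteome. Inhibitor was preincubated 30 min at r.t., then MB064 (250 nM final) was added for 20 min. Band intensities were normalized to vehicle and fitted with a variable-slope curve. n = 3.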

Compound: C#CCO[C@@H]1CC[C@H](Cc2ccccc2)N(C(=O)n2ncc(C(O)(c3ccc(F)cc3)c3ccc(F)cc3)n2)C1
- Activity (Mus musculus [1]): Active
- IC50 [2]: 0.631 nM
- inhibition [3]: Dose-dependent effect
- Activity (Mus musculus [4]): Active
- inhibition (Mus musculus [5]): Active
- IC50 [6]: 2.51 nM
- IC50 [7]: 79.4 nM
- inhibition (Mus musculus [8]): Active
- Activity (Mus musculus [9]): Non-Toxic
- Ratio IC50 (Mus musculus [10]): 126
